Source: ChEMBL document CHEMBL1152538, “Synthesis and biological evaluation of asymmetric gramicidin S analogues containing modified D-phenylalanine residues” (Bioorg Med Chem, 2009)
≈ marks a conversion by molar mass, not a printed value. Where a SMILES comes first, the peptide text is derived from it. [ ]: non-standard residue; d: D form. The star is where a group is joined. Diphenylacetyl = O=C(C(c1ccccc1)c1ccccc1)*; Phe(4-NH2) = Nc1ccc(C[C@H](N)C(=O)O)cc1; X1 = O=C(C1C2CC3CC(C2)CC1C3)*; Isobutyryl = CC(C)C(=O)*; Orn = NCCC[C@H](N)C(=O)O; Propionyl = CCC(=O)*

Experiments:
Staphylococcus aureus [1] = experiment: Antibacterial activity against Staphylococcus aureus 7323 after 24 to 96 hrs by well microplate assay; type: functional
Procedure, shortened: (§1)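 Strains were kept at -70 °C, grown at 30 °C on sheep-blood Columbia agar, and suspended in saline to OD595 0.1, then diluted 10×. Inoculum was added at 2 µL per 100 µL Nutrient Broth with yeast extract (2 g/400 mL). Peptide stocks were 4 g/L in ethanol, diluted to 1000 mg/L in water, then twofold in broth (64–1 mg/L). Plates were held at 30 °C for 24–96 h. MIC was the lowest concentration inhibiting growth.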

Staphylococcus aureus [2] = experiment: Antibacterial activity against Staphylococcus aureus 7388 after 24 to 96 hrs by well microplate assay; type: functional; procedure, shortened: as §1
Enterococcus faecalis = experiment: Antibacterial activity against Enterococcus faecalis 1131 after 24 to 96 hrs by well microplate assay; type: functional; procedure, shortened: as §1
Escherichia coli = experiment: Antibacterial activity against Escherichia coli ATCC 25922 after 24 to 96 hrs by well microplate assay; type: functional; procedure, shortened: as §1
Pseudomonas aeruginosa [3] = experiment: Antibacterial activity against Pseudomonas aeruginosa AK1 after 24 to 96 hrs by well microplate assay; type: functional; procedure, shortened: as §1
Pseudomonas aeruginosa [4] = experiment: Antibacterial activity against Pseudomonas aeruginosa ATCC 19582 after 24 to 96 hrs by well microplate assay; type: functional; procedure, shortened: as §1
Streptococcus mitis [5] = experiment: Antibacterial activity against Streptococcus mitis BMS after 24 to 96 hrs by well microplate assay; type: functional; procedure, shortened: as §1
Streptococcus mitis [6] = experiment: Antibacterial activity against Streptococcus mitis ATCC 33399 after 24 to 96 hrs by well microplate assay; type: functional; procedure, shortened: as §1
[7] = Cytotoxicity against human erythrocytes assessed as hemolysis at 1.5 mM after 4 hrs by twofold dilution assay; type: cell-based; conditions: erythrocyte, 1500 µM
[8] = test system: coagulase-negative Staphylococcus; experiment: Antibacterial activity against coagulase-negative Staphylococcus CNS 5277 after 24 to 96 hrs by well microplate assay
[9] = test system: coagulase-negative Staphylococcus; experiment: Antibacterial activity against coagulase-negative Staphylococcus CNS 5115 after 24 to 96 hrs by well microplate assay
[10] = test system: coagulase-negative Staphylococcus; experiment: Antibacterial activity against coagulase-negative Staphylococcus CNS 7368 after 24 to 96 hrs by well microplate assay

CC(=O)Nc1ccc(C[C@@H]2NC(=O)[C@H](CC(C)C)NC(=O)[C@H](CCCN)NC(=O)[C@H](C(C)C)NC(=O)[C@@H]3CCCN3C(=O)[C@H](Cc3ccccc3)NC(=O)[C@H](CC(C)C)NC(=O)[C@H](CCCN)NC(=O)[C@H](C(C)C)NC(=O)[C@@H]3CCCN3C2=O)cc1 (cyclo(FPV[Orn]L[Phe(4-NH2)](Ac)PV[Orn]L))
MIC (Staphylococcus aureus [1]): 64 µg/mL (≈ 53.4 µM)
MIC (Staphylococcus aureus [2]): 16 µg/mL (≈ 13.3 µM)
MIC (Enterococcus faecalis): 64 µg/mL (≈ 53.4 µM)
MIC (Escherichia coli): 64 µg/mL (≈ 53.4 µM)
MIC (Pseudomonas aeruginosa [3]): > 64 µg/mL
MIC (Pseudomonas aeruginosa [4]): > 64 µg/mL
MIC (Streptococcus mitis [5]): 8 µg/mL (≈ 6.67 µM)
MIC (Streptococcus mitis [6]): 16 µg/mL (≈ 13.3 µM)
Activity [7]: Non-toxic
MIC [8]: 16 µg/mL (≈ 13.3 µM)
MIC [9]: 32 µg/mL (≈ 26.7 µM)
MIC [10]: 32 µg/mL (≈ 26.7 µM)

CC(C)C[C@@H]1NC(=O)[C@H](CCCN)NC(=O)[C@H](C(C)C)NC(=O)[C@@H]2CCCN2C(=O)[C@H](Cc2ccccc2)NC(=O)[C@H](CC(C)C)NC(=O)[C@H](CCCN)NC(=O)[C@H](C(C)C)NC(=O)[C@@H]2CCCN2C(=O)[C@H](Cc2ccc(NC(=O)C(c3ccccc3)c3ccccc3)cc2)NC1=O (cyclo(FPV[Orn]L[Phe(4-NH2)](Diphenylacetyl)PV[Orn]L))
MIC (Staphylococcus aureus [1]): 16 µg/mL (≈ 11.8 µM)
MIC (Staphylococcus aureus [2]): 32 µg/mL (≈ 23.7 µM)
MIC (Enterococcus faecalis): 16 µg/mL (≈ 11.8 µM)
MIC (Escherichia coli): > 64 µg/mL
MIC (Pseudomonas aeruginosa [3]): > 64 µg/mL
MIC (Pseudomonas aeruginosa [4]): > 64 µg/mL
MIC (Streptococcus mitis [5]): 16 µg/mL (≈ 11.8 µM)
MIC (Streptococcus mitis [6]): > 64 µg/mL
MIC [8]: 64 µg/mL (≈ 47.4 µM)
MIC [9]: > 64 µg/mL
MIC [10]: 8 µg/mL (≈ 5.92 µM)

CC(C)C[C@@H]1NC(=O)[C@H](CCCN)NC(=O)[C@H](C(C)C)NC(=O)[C@@H]2CCCN2C(=O)[C@H](Cc2ccccc2)NC(=O)[C@H](CC(C)C)NC(=O)[C@H](CCCN)NC(=O)[C@H](C(C)C)NC(=O)[C@@H]2CCCN2C(=O)[C@H](Cc2ccc(NC(=O)C(C)C)cc2)NC1=O (cyclo(FPV[Orn]L[Phe(4-NH2)](Isobutyryl)PV[Orn]L))
MIC (Staphylococcus aureus [1]): 32 µg/mL (≈ 26.1 µM)
MIC (Staphylococcus aureus [2]): 16 µg/mL (≈ 13 µM)
MIC (Enterococcus faecalis): 16 µg/mL (≈ 13 µM)
MIC (Escherichia coli): 32 µg/mL (≈ 26.1 µM)
MIC (Pseudomonas aeruginosa [3]): > 64 µg/mL
MIC (Pseudomonas aeruginosa [4]): > 64 µg/mL
MIC (Streptococcus mitis [5]): 8 µg/mL (≈ 6.52 µM)
MIC (Streptococcus mitis [6]): 32 µg/mL (≈ 26.1 µM)
MIC [8]: 16 µg/mL (≈ 13 µM)
MIC [9]: 16 µg/mL (≈ 13 µM)
MIC [10]: 16 µg/mL (≈ 13 µM)

CCC(=O)Nc1ccc(C[C@@H]2NC(=O)[C@H](CC(C)C)NC(=O)[C@H](CCCN)NC(=O)[C@H](C(C)C)NC(=O)[C@@H]3CCCN3C(=O)[C@H](Cc3ccccc3)NC(=O)[C@H](CC(C)C)NC(=O)[C@H](CCCN)NC(=O)[C@H](C(C)C)NC(=O)[C@@H]3CCCN3C2=O)cc1 (cyclo(FPV[Orn]L[Phe(4-NH2)](Propionyl)PV[Orn]L))
MIC (Staphylococcus aureus [1]): 32 µg/mL (≈ 26.4 µM)
MIC (Staphylococcus aureus [2]): 16 µg/mL (≈ 13.2 µM)
MIC (Enterococcus faecalis): 32 µg/mL (≈ 26.4 µM)
MIC (Escherichia coli): 64 µg/mL (≈ 52.8 µM)
MIC (Pseudomonas aeruginosa [3]): > 64 µg/mL
MIC (Pseudomonas aeruginosa [4]): > 64 µg/mL
MIC (Streptococcus mitis [5]): 8 µg/mL (≈ 6.6 µM)
MIC (Streptococcus mitis [6]): 16 µg/mL (≈ 13.2 µM)
MIC [8]: 8 µg/mL (≈ 6.6 µM)
MIC [9]: 16 µg/mL (≈ 13.2 µM)
MIC [10]: 8 µg/mL (≈ 6.6 µM)

CC(C)C[C@@H]1NC(=O)[C@H](CCCN)NC(=O)[C@H](C(C)C)NC(=O)[C@@H]2CCCN2C(=O)[C@H](Cc2ccccc2)NC(=O)[C@H](CC(C)C)NC(=O)[C@H](CCCN)NC(=O)[C@H](C(C)C)NC(=O)[C@@H]2CCCN2C(=O)[C@H](Cc2ccc(NC(=O)C3C4CC5CC(C4)CC3C5)cc2)NC1=O (some centres not stated) (cyclo(FPV[Orn]L[Phe(4-NH2)](X1)PV[Orn]L))
MIC (Staphylococcus aureus [1]): 8 µg/mL (≈ 6.07 µM)
MIC (Staphylococcus aureus [2]): 8 µg/mL (≈ 6.07 µM)
MIC (Enterococcus faecalis): 64 µg/mL (≈ 48.5 µM)
MIC (Escherichia coli): > 64 µg/mL
MIC (Pseudomonas aeruginosa [3]): > 64 µg/mL
MIC (Pseudomonas aeruginosa [4]): > 64 µg/mL
MIC (Streptococcus mitis [5]): 8 µg/mL (≈ 6.07 µM)
MIC (Streptococcus mitis [6]): 16 µg/mL (≈ 12.1 µM)
Activity [7]: Non-toxic
MIC [8]: 16 µg/mL (≈ 12.1 µM)
MIC [9]: 8 µg/mL (≈ 6.07 µM)
MIC [10]: 8 µg/mL (≈ 6.07 µM)
